Results taken from publication PMC8189251 (ACS chemical biology, 2021).

What was measured:
U2 snRNP = conditions: bypassed by an ATP-dependent rearrangement; cited from earlier work
SF3B [1] = molecular target: T1, SF3B (Homo sapiens, UniProt O75533+Q7RTV0); conditions: cited from earlier work; for splicing products with inhibitor alone: 1 μM inhibitor alone in in vitro splicing reaction
U2 snRNA = assay: RNase H cleavage analysis of U2 snRNA accessibility in nuclear extract; type: biochemical, human; conditions: 1 μM, 10 minutes at 30°C
Outline: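 HeLa nuclear extract (40%), ATP-depleted 10 min at 30°C, in 60 mM potassium glutamate, 2 mM Mg acetate, 0.1 mg/mL tRNA, ±2 mM ATP, with test compound or DMSO, 10 min, 30°C. Oligos against U2 nt 24–38 or 32–46 (5 μM) were added for 15 min for endogenous RNase H cleavage, then DNase-removed. Read-out: primer extension (³²P primer, U2 97–117; MMLV RT, 53°C, 30 min), denaturing gel, phosphorimaging.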

SF3B [2] = molecular target: T1, SF3B; type: biochemical; conditions: for splicing efficiency, first incubation at 30°C compared to 4°C before excess iHB: 1 μM inhibitor, then 100 μM iHB

| Structure (SMILES) | effect on U2 snRNPs ability to engage an oligo containing the branch sequence (U2 snRNP) | splicing products with inhibitor alone (SF3B [1]) | effect on ATP-dependent changes in U2 snRNA cleavage (U2 snRNA) | splicing efficiency, inhibitor incubated before excess iHB competitor (SF3B [2]; 1 μM inhibitor 10 min, then 100 μM iHB 10 min) | splicing products, inhibitor followed by DMSO (SF3B [2]; 1 μM inhibitor 10 min, then DMSO 10 min, 4°C) | splicing efficiency, first incubation at 30°C compared to 4°C before excess iHB (SF3B [2]) | off-rate (SF3B [2]; inferred from order of addition, not direct binding) | IC50 (SF3B [1]; read-out: IC50 value for in vitro splicing, HeLa nuclear extract) [nM] |
| --- | --- | --- | --- | --- | --- | --- | --- | --- |
| CC[C@H](O)[C@@H](C)[C@H]1O[C@@H]1C[C@@](C)(O)/C=C/C=C(\C)[C@H]1OC(=O)C[C@H](O)CC[C@@](C)(O)[C@@H](OC(=O)N2CCN(C3CCCCCC3)CC2)/C=C/[C@@H]1C [E7107] | inhibits |  |  |  |  |  |  |  |
| CO[C@]1(C)C[C@@]2(CO2)[C@H](O)[C@@H](/C=C/C(C)=C/C[C@@H]2O[C@H](C)[C@H](NC(=O)/C=C\[C@H](C)OC(C)=O)C[C@@H]2C)O1 [SSA, spliceostatin A] |  | not detected | does not interfere | greatly reduced | no splicing products | lower | very slow |  |
| CO[C@H]([C@@H](C)[C@H]1O[C@]1(C)C[C@H](C)/C=C/C=C(\C)[C@H]1O[C@@H](CC(=O)O)CC[C@@H]1C)[C@@H](C)O [compound 1, herboxidiene] |  | not detected |  |  |  | lower |  | 300 |
